Data: ChEMBL document CHEMBL3856275, “Discovery of Second Generation Reversible Covalent DPP1 Inhibitors Leading to an Oxazepane Amidoacetonitrile Based Clinical Candidate (AZD7986)” (J Med Chem, 2016)
Values after ≈ are worked out from the molar mass of the structure shown. Values belong to the molecule of their own block, whether it stands above or below them.

Columns and labels:
physchem [1] = settings: octanol/water, pH 7.4
Dipeptidyl peptidase 1 [2] = target: T1, Dipeptidyl peptidase 1 (Homo sapiens, UniProt P53634); assay: Inhibition of DPP1 in human U937 cells using Gly-Phe-AFC as substrate preincubated for 60 mins followed by substrate addition by fluorescence assay; type: cell-based, U-937
Dipeptidyl peptidase 1 [3] = target: T1, Dipeptidyl peptidase 1; assay: Inhibition of human recombinant DPP1 using Gly-Arg-AMC as substrate preincubated for 30 mins followed by substrate addition by fluorometric assay
Method in brief: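 Isolated human recombinant DPP1 was run in a fluorometric assay in piperazine-based buffer. Compound was pre-incubated with enzyme for 30 min at rt, then Gly-Arg-AMC dipeptide substrate was added. Data were curve-fitted to give pIC50, as the mean of at least two experiments.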

[4] = Propionaldehyde reactivity assessed as half life of the compound at pH 7.4 by LC-UV method; type: physicochemical
[5] = Half life in Sprague-Dawley rat at 1 mg/kg, iv or 3 mg/kg, po; type: ADME, organism-based; settings: in vivo
[6] = Clearance in Sprague-Dawley rat at 1 mg/kg, iv or 3 mg/kg, po; type: ADME, organism-based; settings: in vivo
[7] = Protein binding in dog plasma at 10 uM after 6 hrs by LC-MS/MS method; type: ADME, cell-free, Canis lupus familiaris; settings: read-out: PPB (converted)
[8] = Volume of distribution at steady state in Sprague-Dawley rat at 1 mg/kg, iv or 3 mg/kg, po; type: ADME, organism-based; settings: in vivo, read-out: Vdss
[9] = Oral bioavailability in Sprague-Dawley rat at 3 mg/kg; type: ADME, organism-based; settings: in vivo
[10] = Intrinsic clearance in human hepatocytes assessed per 10^6 cells at 1 uM after 10 to 90 mins by LC-MS/MS method; type: ADME, cell-based, Hepatocyte
[11] = Apparent permeability across basolateral to apical side in human Caco2 cells at 10 uM after 1 hr by LC-MS method; settings: Caco-2
[12] = Protein binding in human plasma at 10 uM after 6 hrs by LC-MS/MS method; type: ADME, cell-free; settings: read-out: PPB (converted)
[13] = Intrinsic clearance in rat hepatocytes assessed per 10^6 cells at 1 uM after 10 to 90 mins by LC-MS/MS method; type: ADME, cell-based, Hepatocyte
[14] = Apparent permeability across apical to basolateral side in human Caco2 cells at 10 uM after 1 hr by LC-MS method; settings: Caco-2
[15] = Intrinsic clearance in human liver microsomes at 1 uM after 5 to 40 mins by LC-MS/MS method; type: ADME; settings: read-out: CLH
[16] = Protein binding in rat plasma at 10 uM after 6 hrs by LC-MS/MS method; type: ADME, cell-free; settings: read-out: PPB (converted)
physchem [17] = settings: pH 7.4
[18] = target: Voltage-gated inwardly rectifying potassium channel KCNH2 (Homo sapiens, UniProt Q12809)
[19] = Intrinsic clearance in dog hepatocytes assessed per 10^6 cells at 1 uM after 10 to 90 mins by LC-MS/MS method; type: ADME, cell-based, Canis lupus familiaris, Hepatocyte
[20] = Efflux ratio of apparent permeability across basolateral to apical over apical to basolateral side in human Caco2 cells at 10 uM after 1 hr by LC-MS method; settings: Caco-2

T1 sequence (P53634 25-134 limits assumed): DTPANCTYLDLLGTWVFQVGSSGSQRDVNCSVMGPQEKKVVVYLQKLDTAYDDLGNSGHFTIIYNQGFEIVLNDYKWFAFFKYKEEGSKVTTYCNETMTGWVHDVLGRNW
T1 sequence (P53634 231-394 limits assumed): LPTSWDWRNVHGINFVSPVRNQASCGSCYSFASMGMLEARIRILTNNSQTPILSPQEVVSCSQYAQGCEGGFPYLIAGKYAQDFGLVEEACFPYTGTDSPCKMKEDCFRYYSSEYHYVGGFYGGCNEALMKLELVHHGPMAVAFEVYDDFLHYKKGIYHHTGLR
T1 sequence (P53634 395-463 limits assumed): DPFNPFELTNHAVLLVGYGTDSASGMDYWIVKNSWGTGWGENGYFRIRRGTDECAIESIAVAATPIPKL
Sequence of Voltage-gated inwardly rectifying potassium channel KCNH2 (Q12809 whole entry): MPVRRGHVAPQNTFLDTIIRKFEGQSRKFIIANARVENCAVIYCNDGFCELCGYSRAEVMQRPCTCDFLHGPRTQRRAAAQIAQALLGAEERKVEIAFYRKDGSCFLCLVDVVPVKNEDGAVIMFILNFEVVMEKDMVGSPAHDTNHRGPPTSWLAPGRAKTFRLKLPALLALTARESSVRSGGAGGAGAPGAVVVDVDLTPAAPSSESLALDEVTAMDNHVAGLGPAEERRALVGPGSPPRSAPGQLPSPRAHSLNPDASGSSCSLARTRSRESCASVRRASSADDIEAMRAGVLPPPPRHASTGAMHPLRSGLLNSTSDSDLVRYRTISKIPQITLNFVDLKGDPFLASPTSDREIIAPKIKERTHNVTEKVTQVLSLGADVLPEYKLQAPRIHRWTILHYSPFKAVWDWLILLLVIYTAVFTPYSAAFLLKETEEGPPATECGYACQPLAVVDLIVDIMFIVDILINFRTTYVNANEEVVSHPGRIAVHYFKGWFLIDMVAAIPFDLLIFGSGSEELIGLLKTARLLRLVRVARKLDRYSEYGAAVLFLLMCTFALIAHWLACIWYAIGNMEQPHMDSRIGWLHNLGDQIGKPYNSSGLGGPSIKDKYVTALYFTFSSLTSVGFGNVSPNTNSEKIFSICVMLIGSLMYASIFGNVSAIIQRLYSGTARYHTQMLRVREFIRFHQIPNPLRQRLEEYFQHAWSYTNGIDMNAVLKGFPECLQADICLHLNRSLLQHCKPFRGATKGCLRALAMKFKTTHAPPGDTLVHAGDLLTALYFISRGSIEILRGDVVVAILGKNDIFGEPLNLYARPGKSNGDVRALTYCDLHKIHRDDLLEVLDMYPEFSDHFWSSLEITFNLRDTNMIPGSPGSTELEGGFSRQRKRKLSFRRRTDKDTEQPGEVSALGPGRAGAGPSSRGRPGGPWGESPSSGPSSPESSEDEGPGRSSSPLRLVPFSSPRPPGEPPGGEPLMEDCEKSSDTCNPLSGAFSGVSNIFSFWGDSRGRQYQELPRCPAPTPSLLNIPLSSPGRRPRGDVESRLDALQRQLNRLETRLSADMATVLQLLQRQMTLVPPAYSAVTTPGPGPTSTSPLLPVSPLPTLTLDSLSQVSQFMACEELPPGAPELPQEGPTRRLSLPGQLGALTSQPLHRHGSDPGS

half-life [4]: > 50 h
IC50 (Dipeptidyl peptidase 1 [3]): > 10000 nM
SMILES: N#Cc1ccc(-c2ccc(C[C@@H](C#N)NC(=O)[C@H]3CCCC[C@H]3N)cc2)cc1

logD at 10 µM (physchem [1]): 1.1
IC50 (Dipeptidyl peptidase 1 [2]): 200 nM
IC50 (Dipeptidyl peptidase 1 [3]): 200 nM
SMILES: N#C[C@H](Cc1ccc(-c2ncc(C(F)(F)F)cn2)cc1)NC(=O)[C@@H]1CNCCCO1

half-life [4]: > 50 h
IC50 (Dipeptidyl peptidase 1 [2]): 501 nM
IC50 (Dipeptidyl peptidase 1 [3]): 1260 nM
SMILES: N#Cc1ccc(-c2ccc(C[C@@H](C#N)NC(=O)C3CCCCNC3)cc2)cc1 (mixture of isomers)

half-life [4]: > 50 h
IC50 (Dipeptidyl peptidase 1 [2]): 1260 nM
IC50 (Dipeptidyl peptidase 1 [3]): 1000 nM
SMILES: N#Cc1ccc(-c2ccc(C[C@@H](C#N)NC(=O)[C@@H]3CCC[C@@H]3N)cc2)cc1

half-life [4]: > 50 h
logD at 10 µM (physchem [1]): 1.1
IC50 (Dipeptidyl peptidase 1 [3]): 63.1 nM
SMILES: N#Cc1ccc(-c2ccc(C[C@@H](C#N)NC(=O)C3CNCCCO3)cc2)cc1 (mixture of isomers)

half-life [5]: 8 h
half-life [4]: > 50 h
clearance [6]: 3 mL/min/kg
logD at 10 µM (physchem [1]): 1.5
Vd [8]: 2 L/kg
bioavailability [9]: 26%
intrinsic clearance (CLint) [10]: < 3.5 µL/min/10^6 cells
Papp B→A at 1 h, 10 µM [11]: 51 ×10⁻⁶ cm/s
CLH [19]: < 3.5 µL/min/10^6 cells
IC50 (Dipeptidyl peptidase 1 [2]): 3.16 nM
fraction unbound at 6 h, 10 µM [12]: 0.07
efflux ratio at 1 h, 10 µM [20]: 4.7
CLH [13]: < 3.5 µL/min/10^6 cells
Papp A→B at 1 h, 10 µM [14]: 11 ×10⁻⁶ cm/s
IC50 (Dipeptidyl peptidase 1 [3]): 2.51 nM
microsomal CLint at 1 µM [15]: < 15 µL/min/mg
fraction unbound at 6 h, 10 µM [16]: 0.05
solubility kinetic at 2 h (physchem [17]; buffer): 170 µM (≈ 74.2 µg/mL)
SMILES: Cn1c(=O)sc2ccc(-c3ccc(C[C@@H](C#N)NC(=O)[C@@H]4CNCCCO4)cc3)cc21
IC50 [18]: 23000 nM

More lines, now with the values behind:

SMILES: CN1C(=O)C(F)(F)c2ccc(-c3ccc(C[C@@H](C#N)NC(=O)[C@@H]4CNCCCO4)cc3)cc21
logD at 10 µM (physchem [1]): 1.4
IC50 (Dipeptidyl peptidase 1 [2]): 15.8 nM
IC50 (Dipeptidyl peptidase 1 [3]): 15.8 nM

SMILES: N#C[C@H](Cc1ccc(-c2ccc3oc(=O)n(CC(F)F)c3c2)cc1)NC(=O)[C@@H]1CNCCCO1
half-life [5]: 7 h
half-life [4]: > 50 h
clearance [6]: 4 mL/min/kg
fraction unbound at 6 h, 10 µM [7]: 0.15
logD at 10 µM (physchem [1]): 1
Vd [8]: 2 L/kg
bioavailability [9]: 29%
intrinsic clearance (CLint) [10]: 5 µL/min/10^6 cells
Papp B→A at 1 h, 10 µM [11]: 80 ×10⁻⁶ cm/s
IC50 (Dipeptidyl peptidase 1 [2]): 6.31 nM
fraction unbound at 6 h, 10 µM [12]: 0.07
CLH [13]: < 3.5 µL/min/10^6 cells
Papp A→B at 1 h, 10 µM [14]: 8 ×10⁻⁶ cm/s
IC50 (Dipeptidyl peptidase 1 [3]): 6.31 nM
microsomal CLint at 1 µM [15]: < 14 µL/min/mg
fraction unbound at 6 h, 10 µM [16]: 0.06
solubility kinetic at 2 h (physchem [17]; buffer): 190 µM (≈ 89.4 µg/mL)

SMILES: Cn1c(=O)ccc2ccc(-c3ccc(C[C@@H](C#N)NC(=O)[C@@H]4CNCCCO4)cc3)cc21
logD at 10 µM (physchem [1]): 1.1
IC50 (Dipeptidyl peptidase 1 [2]): 12.6 nM
IC50 (Dipeptidyl peptidase 1 [3]): 12.6 nM

SMILES: N#Cc1ccc(-c2ccc(C[C@@H](C#N)NC(=O)[C@H]3CCCC[C@@H]3N)cc2)cc1
half-life [4]: > 50 h
IC50 (Dipeptidyl peptidase 1 [2]): 398 nM
IC50 (Dipeptidyl peptidase 1 [3]): 501 nM

SMILES: N#Cc1ccc(-c2ccc(C[C@@H](C#N)NC(=O)[C@@H]3CCCC[C@@H]3N)cc2)cc1
half-life [4]: > 50 h
logD at 10 µM (physchem [1]): 1.6
Papp B→A at 1 h, 10 µM [11]: 36 ×10⁻⁶ cm/s
IC50 (Dipeptidyl peptidase 1 [2]): 39.8 nM
fraction unbound at 6 h, 10 µM [12]: 0.07
CLH [13]: < 3.5 µL/min/10^6 cells
Papp A→B at 1 h, 10 µM [14]: 11 ×10⁻⁶ cm/s
IC50 (Dipeptidyl peptidase 1 [3]): 39.8 nM
microsomal CLint at 1 µM [15]: 9.3 µL/min/mg
fraction unbound at 6 h, 10 µM [16]: 0.12
solubility kinetic at 2 h (physchem [17]; buffer): 175 µM (≈ 65.2 µg/mL)

SMILES: Cc1cc(-c2ccc(C[C@@H](C#N)NC(=O)[C@@H]3CNCCCO3)cc2)cc2c1oc(=O)n2C
half-life [5]: 8 h
half-life [4]: > 50 h
clearance [6]: 1 mL/min/kg
IC50 [18]: > 33000 nM
fraction unbound at 6 h, 10 µM [7]: 0.13
logD at 10 µM (physchem [1]): 1.5
Vd [8]: 0.5 L/kg
bioavailability [9]: 24%
intrinsic clearance (CLint) [10]: < 3.5 µL/min/10^6 cells
Papp B→A at 1 h, 10 µM [11]: 76 ×10⁻⁶ cm/s
CLH [19]: < 3.5 µL/min/10^6 cells
IC50 (Dipeptidyl peptidase 1 [2]): 7.94 nM
fraction unbound at 6 h, 10 µM [12]: 0.08
efflux ratio at 1 h, 10 µM [20]: 5.9
CLH [13]: < 3.5 µL/min/10^6 cells
Papp A→B at 1 h, 10 µM [14]: 13 ×10⁻⁶ cm/s
IC50 (Dipeptidyl peptidase 1 [3]): 10 nM
microsomal CLint at 1 µM [15]: < 14 µL/min/mg
fraction unbound at 6 h, 10 µM [16]: 0.03
solubility kinetic at 2 h (physchem [17]; phosphate buffered saline): 175 µM (≈ 76 µg/mL)

SMILES: N#Cc1cccc(-c2ccc(C[C@@H](C#N)NC(=O)C3CCCCC3N)cc2)c1 (stereo partly drawn)
IC50 (Dipeptidyl peptidase 1 [3]): 1000 nM

SMILES: N#Cc1ccc(-c2ccc(C[C@@H](C#N)NC(=O)[C@@H]3CCCNC3)cc2)cc1
logD at 10 µM (physchem [1]): 0.6
IC50 (Dipeptidyl peptidase 1 [3]): > 10000 nM
